Calls of active or inactive are those of the source.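 The calls were made as follows: active = inhibitors whose fitted half-maximal dose is at most ten times the top tested dose; inconclusive = flat curve with 30 to 70% inhibition, or a poor fit; inactive = the rest.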
Assays:
[1] = system: SK-MEL-5 TRPM1 promoter luciferase reporter, 24 h; experiment: suppression of TRPM1 promoter luciferase signal, dose response, MITF project, SK-MEL-5 cells, dry powder samples (AID 540348)
How it was run: (§1)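 Material: SK-MEL-5 melanoma cells with stable TRPM1 promoter–luciferase reporter / Compound: dry-powder compound dose series / Timing: cells plated day before, 24 h compound exposure, 37 °C / Detection: Steady-Glo luminescence after 5 min at room temperature, 0.5 s per well / Medium: DMEM lacking phenol red, supplemented with 10% iFBS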

[2] = as above; settings: SK-MEL-5 TRPM1 promoter luciferase reporter, 24 h; at 35 µM (top of the series)
How it was run: as §1

Row | Structure (SMILES) | AC50 [1] | activity change, negative = inhibition [2]
1 | COc1cc(/C=N/NC(N)=O)c(Br)cc1OCC(=O)Nc1ccccc1C | 17.7 µM | 
2 | CCN(CC)CCNC(=O)c1c(C)n(-c2ccccc2)c2cc(Br)c(OC)cc12 |  | -94.1% (inactive)
3 | CCN1c2ccccc2NC2N=C(OC)C(c3ccccc3)C21 (centres undefined) | 0.808 µM | 
4 | O=C(Nc1ccc(-c2nc3ncccc3o2)cc1)c1ccc([N+](=O)[O-])o1 | 8.55 µM | 
5 | COc1ccc(S(=O)(=O)N(C(C)=O)c2ccc(OC(C)=O)c3ccccc23)cc1[N+](=O)[O-] | 2.87 µM | 
6 | Cc1[nH]c2ccccc2c1C(=O)CCl |  | -106% (inactive)
7 | Cc1ccc(C(C)C)c(OCc2nn(CC(=O)c3ccc(Cl)cc3)c3[n+]2CCCCC3)c1 | 13.8 µM | 
8 | Cc1oc(-c2ccc(Cl)cc2)nc1CN1CCC(C(=O)NCCCN2CCCC(C)C2)CC1 (centres undefined) |  | -104% (inactive)
9 | C=CCNC1=C(Cl)C(=O)c2ccccc2C1=O | 0.905 µM | 
10 | COc1cc2c(cc1OC)C(c1ccccc1)N(C(=O)CCl)CC2 (centres undefined) | 5.19 µM | 
11 | O=C(Nc1ccc(N2CCN(C(=O)c3ccccc3)CC2)cc1)c1ccc([N+](=O)[O-])o1 | 9.85 µM | 
12 | CN(C)CCCNC(=O)/C(=C\c1ccc(-c2ccc(Br)cc2)o1)NC(=O)c1ccccc1 | 12.2 µM | 
13 | CC1=NNC(=O)/C1=C\c1cn(-c2ccccc2)nc1-c1ccc(F)cc1 |  | -106% (inactive)
14 | Cc1nc2ccccc2n1/N=C/c1ccc([N+](=O)[O-])s1 | 2.88 µM | 
15 | Cc1cc(C(C)(C)C)cc(C)c1Cn1c2[n+](c3ccc(C(F)(F)F)cc31)CCCCC2 | 9.42 µM | 
16 | O=C(COc1ccccc1)N/N=C/c1ccc([N+](=O)[O-])o1 | 2.6 µM | 
17 | CCN1CCN(C2=C(NS(=O)(=O)c3ccc(Br)cc3)C(=O)c3ccccc3C2=O)CC1 | 2.09 µM | 
18 | O=C(Cn1ncc(Cl)c(Cl)c1=O)N1CCc2ccccc21 | 4.69 µM | 
19 | CCN1CCCC1CNC(=O)c1ccc2c(c1)NC(=O)/C(=C\c1ccc(C)cc1)S2 (centres undefined) |  | -106% (inactive)
20 | Cc1ccc(C(O)(c2ccc(C)c(C)c2)C2CN3CCC2CC3)cc1C (centres undefined) |  | -51% (inactive)
21 | CC1CCCCC1NC(=O)/C(C#N)=C/C=C/c1ccccc1[N+](=O)[O-] (centres undefined) | 7.3 µM | 
22 | CC(C)C(CCNC1CCN(C)CC1)c1ccc(Cl)cc1 (centres undefined) | 10.6 µM | 
23 | Cc1ccc(C(=O)N/N=C/c2ccc([N+](=O)[O-])s2)cc1 | 5.75 µM | 
24 | CC1CN(C(=O)CCC(=O)NCCCN2CCC(Cc3ccccc3)CC2)c2cc(Cl)ccc2O1 (centres undefined) |  | -105% (inactive)
25 | N=c1n(CCN2CCCC2)c2ccccc2n1CC(O)c1ccc(Cl)c(Cl)c1 (centres undefined) |  | -109% (inactive)
26 | CC1CCN(CC(CS(=O)(=O)c2ccc([N+](=O)[O-])cc2)N2CCC(C)CC2)CC1 (centres undefined) | 5.58 µM | 
27 | CC1(C)CC(NC(=O)c2ccc(Cl)c(S(=O)(=O)N(Cc3ccccc3)c3ccccc3)c2)CC(C)(C)N1 | 6.34 µM | 
28 | O=C(CNc1cccc2ccccc12)N/N=C/c1ccc([N+](=O)[O-])o1 | 2.42 µM | 
29 | O=c1c(Cl)c2oc3ccccc3nc-2c2ccccc12 | 6.17 µM | 
